Test results: ChEMBL document CHEMBL2157889, “Design, synthesis and biological evaluation of heterocyclic azoles derivatives containing pyrazine moiety as potential telomerase inhibitors” (Bioorg Med Chem, 2012)

How the values were obtained:
HepG2 [1] = experiment: Antiproliferative activity against human HepG2 cells after 48 hrs by MTT method; assay type: functional, cell-based; conditions: HepG2, 48 h
HeLa = experiment: Antiproliferative activity against human HeLa cells after 48 hrs by MTT method; assay type: functional, cell-based
[2] = Antiproliferative activity against human SW1116 cells after 48 hrs by MTT method; assay type: functional, cell-based; conditions: SW 1116, 48 h
BGC-823 = experiment: Antiproliferative activity against human BGC823 cells after 48 hrs by MTT method; assay type: functional, cell-based; conditions: BGC-823, 48 h
Method in brief: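 MTT assay. Cells were seeded at 10⁴ per well and held 24 h at 37 °C with 5% CO₂. […] After 48 h, 5 mg/mL MTT in PBS was added for 4 h. Formazan was dissolved in DMSO and absorbance read at 490 nm.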

[3] = biological target: Telomerase reverse transcriptase (Homo sapiens, UniProt O14746); experiment: Inhibition of telomerase in human HepG2 cells after 24 hrs by TRAP-PCR-ELISA assay; assay type: cell-based
Sequence of Telomerase reverse transcriptase (O14746 whole entry): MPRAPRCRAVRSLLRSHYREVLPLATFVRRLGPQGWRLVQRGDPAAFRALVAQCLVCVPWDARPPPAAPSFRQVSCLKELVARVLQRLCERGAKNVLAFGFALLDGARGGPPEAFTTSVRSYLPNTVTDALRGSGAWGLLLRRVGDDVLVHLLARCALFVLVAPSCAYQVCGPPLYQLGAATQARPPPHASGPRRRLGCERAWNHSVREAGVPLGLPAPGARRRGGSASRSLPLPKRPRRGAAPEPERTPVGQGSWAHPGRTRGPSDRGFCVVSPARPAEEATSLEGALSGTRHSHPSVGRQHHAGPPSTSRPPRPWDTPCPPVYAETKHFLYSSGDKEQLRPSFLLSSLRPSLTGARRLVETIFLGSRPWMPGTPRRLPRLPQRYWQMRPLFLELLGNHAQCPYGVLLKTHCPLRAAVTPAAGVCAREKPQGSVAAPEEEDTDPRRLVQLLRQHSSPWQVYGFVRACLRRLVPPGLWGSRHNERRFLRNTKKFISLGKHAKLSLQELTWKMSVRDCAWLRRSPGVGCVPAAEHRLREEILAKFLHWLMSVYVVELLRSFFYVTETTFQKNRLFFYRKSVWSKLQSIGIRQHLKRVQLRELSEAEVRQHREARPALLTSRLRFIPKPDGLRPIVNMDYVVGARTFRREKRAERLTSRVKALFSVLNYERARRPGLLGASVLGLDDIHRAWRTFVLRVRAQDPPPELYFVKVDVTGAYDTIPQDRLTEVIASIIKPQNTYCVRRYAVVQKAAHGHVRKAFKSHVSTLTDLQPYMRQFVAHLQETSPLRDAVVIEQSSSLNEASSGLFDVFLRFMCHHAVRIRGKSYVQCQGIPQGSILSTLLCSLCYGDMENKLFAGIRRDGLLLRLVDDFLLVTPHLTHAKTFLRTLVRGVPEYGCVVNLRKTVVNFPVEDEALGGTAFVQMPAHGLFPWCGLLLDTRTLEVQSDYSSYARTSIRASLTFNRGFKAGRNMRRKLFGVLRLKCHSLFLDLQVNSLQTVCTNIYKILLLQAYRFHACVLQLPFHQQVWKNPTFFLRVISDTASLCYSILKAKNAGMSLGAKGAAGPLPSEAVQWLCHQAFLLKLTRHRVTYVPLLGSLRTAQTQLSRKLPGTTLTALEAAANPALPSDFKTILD
Method in brief: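 Cells in serum/penicillin/streptomycin medium (37 °C, 5% CO₂) were seeded at 5×10⁴ per T25 flask and allowed to adhere. After 24 h treatment, cells were lysed in RIPA buffer on ice for 30 min and spun at 12,000 g for 20 min at 4 °C. For the kit-based TRAP-PCR-ELISA, PCR ran 94 °C 120 s, then 35 cycles of 94/50/72 °C. Product was hybridised to a DIG probe, captured via biotin-streptavidin, detected with peroxidase anti-DIG, and read at 490 nm.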

HepG2 [4] = experiment: Induction of apoptosis in human HepG2 cells assessed as early apoptotic cells at 2 uM after 24 hrs by annexin VeFITC/PI-based flow cytometry (reference value: 3.28 %); assay type: functional
HepG2 [5] = experiment: Induction of apoptosis in human HepG2 cells assessed as viable cells at 2 uM after 24 hrs by annexin VeFITC/PI-based flow cytometry (reference value: 89.18 %); assay type: functional; conditions: HepG2, 24 h, read-out: Activity
HepG2 [6] = experiment: Induction of apoptosis in human HepG2 cells assessed as late apoptotic cells at 0.25 uM after 24 hrs by annexin VeFITC/PI-based flow cytometry (reference value: 6.84 %); assay type: functional
HepG2 [7] = experiment: Induction of apoptosis in human HepG2 cells assessed as viable cells at 0.25 uM after 24 hrs by annexin VeFITC/PI-based flow cytometry (reference value: 89.18 %); assay type: functional; conditions: HepG2, 24 h, read-out: Activity
HepG2 [8] = experiment: Induction of apoptosis in human HepG2 cells assessed as early apoptotic cells at 0.5 uM after 24 hrs by annexin VeFITC/PI-based flow cytometry (reference value: 3.28 %); assay type: functional
HepG2 [9] = experiment: Induction of apoptosis in human HepG2 cells assessed as early apoptotic cells at 0.25 uM after 24 hrs by annexin VeFITC/PI-based flow cytometry (reference value: 3.28 %); assay type: functional
HepG2 [10] = experiment: Induction of apoptosis in human HepG2 cells assessed as viable cells at 1 uM after 24 hrs by annexin VeFITC/PI-based flow cytometry (reference value: 89.18 %); assay type: functional; conditions: HepG2, 24 h, read-out: Activity
HepG2 [11] = experiment: Induction of apoptosis in human HepG2 cells assessed as necrotic cells at 1 uM after 24 hrs by annexin VeFITC/PI-based flow cytometry (reference value: 0.7 %); assay type: functional
HepG2 [12] = experiment: Induction of apoptosis in human HepG2 cells assessed as necrotic cells at 0.25 uM after 24 hrs by annexin VeFITC/PI-based flow cytometry (reference value: 0.7 %); assay type: functional
HepG2 [13] = experiment: Induction of apoptosis in human HepG2 cells assessed as early apoptotic cells at 1 uM after 24 hrs by annexin VeFITC/PI-based flow cytometry (reference value: 3.28 %); assay type: functional
HepG2 [14] = experiment: Induction of apoptosis in human HepG2 cells assessed as viable cells at 0.5 uM after 24 hrs by annexin VeFITC/PI-based flow cytometry (reference value: 89.18 %); assay type: functional; conditions: HepG2, 24 h, read-out: Activity
HepG2 [15] = experiment: Induction of apoptosis in human HepG2 cells assessed as late apoptotic cells at 1 uM after 24 hrs by annexin VeFITC/PI-based flow cytometry (reference value: 6.84 %); assay type: functional
HepG2 [16] = experiment: Induction of apoptosis in human HepG2 cells assessed as necrotic cells at 0.5 uM after 24 hrs by annexin VeFITC/PI-based flow cytometry (reference value: 0.7 %); assay type: functional
HepG2 [17] = experiment: Induction of apoptosis in human HepG2 cells assessed as late apoptotic cells at 0.5 uM after 24 hrs by annexin VeFITC/PI-based flow cytometry (reference value: 6.84 %); assay type: functional
HepG2 [18] = experiment: Induction of apoptosis in human HepG2 cells assessed as late apoptotic cells at 2 uM after 24 hrs by annexin VeFITC/PI-based flow cytometry (reference value: 6.84 %); assay type: functional
HepG2 [19] = experiment: Induction of apoptosis in human HepG2 cells assessed as necrotic cells at 2 uM after 24 hrs by annexin VeFITC/PI-based flow cytometry (reference value: 0.7 %); assay type: functional
HepG2 [20] = experiment: Induction of apoptosis in human HepG2 cells after 24 hrs by annexin VeFITC/PI-based flow cytometry; assay type: functional, cell-based

SMILES	IC50 (HepG2 [1])	IC50 (HeLa)	IC50 [2]	IC50 (BGC-823)	IC50 [3]	also measured
Fc1ccc(CSc2nnc(-c3cnccn3)o2)c(F)c1	14.4 µM	26.7 µM	19.3 µM	33 µM	–	–
c1ccc(CSc2nnc(-c3cnccn3)s2)cc1	11.3 µM	34.4 µM	7.88 µM	21.2 µM	–	–
Clc1ccc(CSc2nnc(-c3cnccn3)n2-c2ccccc2)cc1	15.3 µM	> 50 µM	12.5 µM	27.7 µM	13.4 µM	–
Clc1cccc(CSc2nnc(-c3cnccn3)n2-c2ccccc2)c1	19.6 µM	13.5 µM	6.61 µM	20.3 µM	–	–
Brc1ccccc1CSc1nnc(-c2cnccn2)o1	4.22 µM	8.89 µM	2.46 µM	17.6 µM	3.55 µM	–
Fc1cccc(F)c1CSc1nnc(-c2cnccn2)n1-c1ccccc1	22.6 µM	> 50 µM	24.1 µM	> 50 µM	24.2 µM	–
O=c1[nH]cc(F)c(=O)[nH]1 [FLUOROURACIL]	1.3 µM	3.25 µM	2.41 µM	–	–	–
Brc1ccccc1CSc1nnc(-c2cnccn2)s1	9.81 µM	21.3 µM	6.95 µM	18.9 µM	3.97 µM	–
Clc1ccc(CSc2nnc(-c3cnccn3)s2)cc1	6.23 µM	18.9 µM	4.77 µM	13.4 µM	7.88 µM	–
Clc1ccccc1CSc1nnc(-c2cnccn2)o1	12.3 µM	23 µM	15.1 µM	27.7 µM	–	–
Fc1ccc(CSc2nnc(-c3cnccn3)n2-c2ccccc2)c(F)c1	10.4 µM	12.5 µM	4.65 µM	17.8 µM	–	–
Brc1cccc(CSc2nnc(-c3cnccn3)s2)c1	1.79 µM	5.43 µM	5.26 µM	16.7 µM	1.54 µM	–
Fc1ccccc1CSc1nnc(-c2cnccn2)n1-c1ccccc1	19.3 µM	44.1 µM	18.8 µM	> 50 µM	17.6 µM	–
Brc1ccc(CSc2nnc(-c3cnccn3)n2-c2ccccc2)cc1	11.4 µM	8.63 µM	6.21 µM	19.8 µM	7.13 µM	–
Clc1ccccc1CSc1nnc(-c2cnccn2)s1	10.8 µM	28.9 µM	7.53 µM	20.3 µM	–	–
Fc1ccc(CSc2nnc(-c3cnccn3)o2)cc1	16.5 µM	41.6 µM	22.7 µM	> 50 µM	17.1 µM	–
Brc1ccc(CSc2nnc(-c3cnccn3)s2)cc1	0.78 µM	12.4 µM	1.47 µM	25.2 µM	1.24 µM	Activity (HepG2 [4]): 17.54%; viability at 2 µM (HepG2 [5]): 44.5%; Activity (HepG2 [6]): 8.62%; viability at 0.25 µM (HepG2 [7]): 85.3%; Activity (HepG2 [8]): 11.48%; Activity (HepG2 [9]): 4.36%; viability at 1 µM (HepG2 [10]): 50.3%; Activity (HepG2 [11]): 4.18%; Activity (HepG2 [12]): 1.72%; Activity (HepG2 [13]): 14.96%; viability at 0.5 µM (HepG2 [14]): 60.9%; Activity (HepG2 [15]): 30.6%; Activity (HepG2 [16]): 3.62%; Activity (HepG2 [17]): 24.02%; Activity (HepG2 [18]): 35.16%; Activity (HepG2 [19]): 2.82%; Activity (HepG2 [20]): Dose-dependent effect
c1ccc(CSc2nnc(-c3cnccn3)n2-c2ccccc2)cc1	17.1 µM	35.6 µM	15.4 µM	> 50 µM	–	–

SMILES	IC50 (HepG2 [1])	IC50 (HeLa)	IC50 [2]	IC50 (BGC-823)	IC50 [3]	also measured
Brc1ccccc1CSc1nnc(-c2cnccn2)n1-c1ccccc1	11.6 µM	> 50 µM	19.4 µM	36.2 µM	–	–
Fc1cccc(F)c1CSc1nnc(-c2cnccn2)o1	17.1 µM	> 50 µM	23.8 µM	> 50 µM	–	–
c1ccc(CSc2nnc(-c3cnccn3)o2)cc1	11.2 µM	21.1 µM	34 µM	25 µM	–	–
Brc1cccc(CSc2nnc(-c3cnccn3)o2)c1	5.79 µM	30.3 µM	5.06 µM	11.5 µM	3.59 µM	–
Clc1cccc(CSc2nnc(-c3cnccn3)s2)c1	7.03 µM	29.7 µM	12.1 µM	14.7 µM	3.12 µM	–
Clc1ccc(CSc2nnc(-c3cnccn3)o2)cc1	11.5 µM	24.6 µM	17.3 µM	30 µM	–	–
Fc1ccc(CSc2nnc(-c3cnccn3)n2-c2ccccc2)cc1	10.1 µM	7.3 µM	4.12 µM	27.2 µM	15 µM	–
Fc1cccc(F)c1CSc1nnc(-c2cnccn2)s1	6.9 µM	29.2 µM	16.8 µM	18.6 µM	–	–
Clc1cccc(CSc2nnc(-c3cnccn3)o2)c1	7.5 µM	14.6 µM	7.88 µM	15.8 µM	6.38 µM	–
Brc1cccc(CSc2nnc(-c3cnccn3)n2-c2ccccc2)c1	10.6 µM	9.58 µM	5.03 µM	18.3 µM	–	–
CN[C@@H]1C[C@H]2O[C@@](C)([C@@H]1OC)n1c3ccccc3c3c4c(c5c6ccccc6n2c5c31)C(=O)NC4 [STAUROSPORINE]	–	–	–	6.83 µM	–	–
Clc1ccccc1CSc1nnc(-c2cnccn2)n1-c1ccccc1	18.8 µM	> 50 µM	18.1 µM	34.7 µM	–	–
Fc1ccc(CSc2nnc(-c3cnccn3)s2)cc1	10.1 µM	> 50 µM	17.1 µM	29.3 µM	12.1 µM	–
Fc1ccccc1CSc1nnc(-c2cnccn2)s1	9.52 µM	32.7 µM	6.77 µM	18.4 µM	–	–
Fc1ccccc1CSc1nnc(-c2cnccn2)o1	12.5 µM	25.3 µM	16.8 µM	18.2 µM	–	–
Fc1ccc(CSc2nnc(-c3cnccn3)s2)c(F)c1	9.63 µM	20.9 µM	5.18 µM	14.5 µM	–	–
Brc1ccc(CSc2nnc(-c3cnccn3)o2)cc1	13.2 µM	21.6 µM	14.4 µM	25.7 µM	–	–
